Laboratory results: ChEMBL document CHEMBL5620393, “New aryl and acylsulfonamides as state-dependent inhibitors of Nav1.3 voltage-gated sodium channel” (Eur J Med Chem, 2023)
The source made the active and inactive calls. No cut-off for these calls is given here.

Columns and labels:
[1] = biological target: T1, Sodium channel protein type 5 subunit alpha (Homo sapiens, UniProt Q14524); assay: Inhibition of human Nav1.5 expressed in CHO cells under tonic pulse 1 by automated patch clamp electrophysiology analysis; format: cell-based
T1 sequence (Q14524 whole entry): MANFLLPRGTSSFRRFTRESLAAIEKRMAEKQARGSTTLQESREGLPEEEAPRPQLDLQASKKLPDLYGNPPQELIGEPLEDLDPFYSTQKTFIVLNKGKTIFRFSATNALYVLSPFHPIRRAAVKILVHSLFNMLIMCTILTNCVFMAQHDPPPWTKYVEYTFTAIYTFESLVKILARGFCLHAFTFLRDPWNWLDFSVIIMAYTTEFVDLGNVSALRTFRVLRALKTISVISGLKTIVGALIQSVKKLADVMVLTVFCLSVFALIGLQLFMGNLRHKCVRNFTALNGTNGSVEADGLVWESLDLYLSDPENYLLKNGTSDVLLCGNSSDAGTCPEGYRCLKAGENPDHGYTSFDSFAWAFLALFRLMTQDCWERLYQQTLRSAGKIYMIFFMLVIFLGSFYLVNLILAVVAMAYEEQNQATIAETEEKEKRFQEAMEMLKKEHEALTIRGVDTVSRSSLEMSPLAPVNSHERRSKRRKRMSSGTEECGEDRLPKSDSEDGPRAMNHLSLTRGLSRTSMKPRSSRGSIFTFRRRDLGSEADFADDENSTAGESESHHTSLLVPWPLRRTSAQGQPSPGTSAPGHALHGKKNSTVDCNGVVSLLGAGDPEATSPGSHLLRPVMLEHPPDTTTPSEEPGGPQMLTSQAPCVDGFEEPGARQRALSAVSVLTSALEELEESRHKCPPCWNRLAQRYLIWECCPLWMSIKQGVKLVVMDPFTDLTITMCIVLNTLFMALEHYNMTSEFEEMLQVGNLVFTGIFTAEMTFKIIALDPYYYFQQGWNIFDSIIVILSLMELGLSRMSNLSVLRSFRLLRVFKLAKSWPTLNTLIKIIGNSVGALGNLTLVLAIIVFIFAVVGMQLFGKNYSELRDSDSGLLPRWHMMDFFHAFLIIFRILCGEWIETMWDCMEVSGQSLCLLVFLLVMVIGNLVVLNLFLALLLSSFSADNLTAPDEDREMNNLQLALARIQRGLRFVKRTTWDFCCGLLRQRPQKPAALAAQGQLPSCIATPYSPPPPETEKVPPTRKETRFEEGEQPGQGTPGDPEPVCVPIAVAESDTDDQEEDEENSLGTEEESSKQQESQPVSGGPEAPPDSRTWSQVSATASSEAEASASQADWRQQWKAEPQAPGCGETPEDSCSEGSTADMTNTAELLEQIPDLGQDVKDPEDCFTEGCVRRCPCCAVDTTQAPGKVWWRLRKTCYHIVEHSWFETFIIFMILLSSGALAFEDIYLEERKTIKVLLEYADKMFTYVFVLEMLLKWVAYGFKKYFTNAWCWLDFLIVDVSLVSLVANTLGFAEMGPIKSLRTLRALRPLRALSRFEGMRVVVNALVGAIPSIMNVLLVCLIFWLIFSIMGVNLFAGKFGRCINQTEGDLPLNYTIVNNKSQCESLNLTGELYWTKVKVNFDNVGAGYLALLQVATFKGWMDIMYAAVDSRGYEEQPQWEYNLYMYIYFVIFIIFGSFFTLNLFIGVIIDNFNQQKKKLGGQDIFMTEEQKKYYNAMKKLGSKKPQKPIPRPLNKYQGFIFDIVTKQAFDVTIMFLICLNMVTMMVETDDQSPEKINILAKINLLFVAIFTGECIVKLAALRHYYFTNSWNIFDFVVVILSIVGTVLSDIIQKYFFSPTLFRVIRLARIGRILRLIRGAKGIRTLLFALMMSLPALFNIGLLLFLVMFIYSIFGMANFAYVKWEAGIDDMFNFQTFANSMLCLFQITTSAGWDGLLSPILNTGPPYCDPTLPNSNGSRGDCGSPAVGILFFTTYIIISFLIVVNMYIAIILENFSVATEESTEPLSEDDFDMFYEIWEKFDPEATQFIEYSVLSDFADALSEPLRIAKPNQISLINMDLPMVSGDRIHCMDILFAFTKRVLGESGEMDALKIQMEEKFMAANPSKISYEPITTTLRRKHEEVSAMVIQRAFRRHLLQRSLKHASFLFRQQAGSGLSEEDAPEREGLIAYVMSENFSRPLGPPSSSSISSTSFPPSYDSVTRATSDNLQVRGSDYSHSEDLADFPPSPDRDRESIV

[2] = biological target: T1, Sodium channel protein type 5 subunit alpha; assay: Inhibition of human Nav1.5 expressed in Xenopus laevis oocytes at closed state at 1 uM by two electrode voltage-clamp assay; format: cell-based; conditions: oocyte
In short: (§1)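 TEVC on Nav channels expressed in Xenopus laevis oocytes. Each oocyte was injected with 50 nL cRNA at 1 ng/nL and recorded 1–4 days later at 18–22 °C. Bath (mM): NaCl 96, KCl 2, CaCl2 1.8, MgCl2 2, HEPES 5, pH 7.4. Electrodes held 3 M KCl at 0.8–1.5 MΩ. Compound tested at 1 μM. Mean ± SD, n ≥ 5.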

[3] = biological target: T1, Sodium channel protein type 5 subunit alpha; assay: Inhibition of human Nav1.5 expressed in CHO cells by automated patch clamp electrophysiology analysis
[4] = biological target: T2, Sodium channel protein type 3 subunit alpha (Homo sapiens, UniProt Q9NY46); assay: Inhibition of human Nav1.3 expressed in CHO cells under resting state by automated patch clamp electrophysiology analysis; format: cell-based
[5] = biological target: T2, Sodium channel protein type 3 subunit alpha; assay: Inhibition of human Nav1.3 expressed in CHO cells under inactivated state by automated patch clamp electrophysiology analysis; format: cell-based
[6] = biological target: Sodium channel protein type 1 subunit alpha (Homo sapiens) (UniProt P35498); assay: Inhibition of human Nav1.1 expressed in Xenopus laevis oocytes at closed state at 1 uM by two electrode voltage-clamp assay; format: cell-based; conditions: Oocyte; in short: as §1
[7] = biological target: Sodium channel protein type 2 subunit alpha (Rattus norvegicus) (UniProt P04775); assay: Inhibition of rat Nav1.2 expressed in Xenopus laevis oocytes at closed state at 1 uM by two electrode voltage-clamp assay; format: cell-based; conditions: Oocyte; in short: as §1
Sodium channel protein type 2 subunit alpha (Rattus norvegicus), sequence (P04775 whole entry, looked up): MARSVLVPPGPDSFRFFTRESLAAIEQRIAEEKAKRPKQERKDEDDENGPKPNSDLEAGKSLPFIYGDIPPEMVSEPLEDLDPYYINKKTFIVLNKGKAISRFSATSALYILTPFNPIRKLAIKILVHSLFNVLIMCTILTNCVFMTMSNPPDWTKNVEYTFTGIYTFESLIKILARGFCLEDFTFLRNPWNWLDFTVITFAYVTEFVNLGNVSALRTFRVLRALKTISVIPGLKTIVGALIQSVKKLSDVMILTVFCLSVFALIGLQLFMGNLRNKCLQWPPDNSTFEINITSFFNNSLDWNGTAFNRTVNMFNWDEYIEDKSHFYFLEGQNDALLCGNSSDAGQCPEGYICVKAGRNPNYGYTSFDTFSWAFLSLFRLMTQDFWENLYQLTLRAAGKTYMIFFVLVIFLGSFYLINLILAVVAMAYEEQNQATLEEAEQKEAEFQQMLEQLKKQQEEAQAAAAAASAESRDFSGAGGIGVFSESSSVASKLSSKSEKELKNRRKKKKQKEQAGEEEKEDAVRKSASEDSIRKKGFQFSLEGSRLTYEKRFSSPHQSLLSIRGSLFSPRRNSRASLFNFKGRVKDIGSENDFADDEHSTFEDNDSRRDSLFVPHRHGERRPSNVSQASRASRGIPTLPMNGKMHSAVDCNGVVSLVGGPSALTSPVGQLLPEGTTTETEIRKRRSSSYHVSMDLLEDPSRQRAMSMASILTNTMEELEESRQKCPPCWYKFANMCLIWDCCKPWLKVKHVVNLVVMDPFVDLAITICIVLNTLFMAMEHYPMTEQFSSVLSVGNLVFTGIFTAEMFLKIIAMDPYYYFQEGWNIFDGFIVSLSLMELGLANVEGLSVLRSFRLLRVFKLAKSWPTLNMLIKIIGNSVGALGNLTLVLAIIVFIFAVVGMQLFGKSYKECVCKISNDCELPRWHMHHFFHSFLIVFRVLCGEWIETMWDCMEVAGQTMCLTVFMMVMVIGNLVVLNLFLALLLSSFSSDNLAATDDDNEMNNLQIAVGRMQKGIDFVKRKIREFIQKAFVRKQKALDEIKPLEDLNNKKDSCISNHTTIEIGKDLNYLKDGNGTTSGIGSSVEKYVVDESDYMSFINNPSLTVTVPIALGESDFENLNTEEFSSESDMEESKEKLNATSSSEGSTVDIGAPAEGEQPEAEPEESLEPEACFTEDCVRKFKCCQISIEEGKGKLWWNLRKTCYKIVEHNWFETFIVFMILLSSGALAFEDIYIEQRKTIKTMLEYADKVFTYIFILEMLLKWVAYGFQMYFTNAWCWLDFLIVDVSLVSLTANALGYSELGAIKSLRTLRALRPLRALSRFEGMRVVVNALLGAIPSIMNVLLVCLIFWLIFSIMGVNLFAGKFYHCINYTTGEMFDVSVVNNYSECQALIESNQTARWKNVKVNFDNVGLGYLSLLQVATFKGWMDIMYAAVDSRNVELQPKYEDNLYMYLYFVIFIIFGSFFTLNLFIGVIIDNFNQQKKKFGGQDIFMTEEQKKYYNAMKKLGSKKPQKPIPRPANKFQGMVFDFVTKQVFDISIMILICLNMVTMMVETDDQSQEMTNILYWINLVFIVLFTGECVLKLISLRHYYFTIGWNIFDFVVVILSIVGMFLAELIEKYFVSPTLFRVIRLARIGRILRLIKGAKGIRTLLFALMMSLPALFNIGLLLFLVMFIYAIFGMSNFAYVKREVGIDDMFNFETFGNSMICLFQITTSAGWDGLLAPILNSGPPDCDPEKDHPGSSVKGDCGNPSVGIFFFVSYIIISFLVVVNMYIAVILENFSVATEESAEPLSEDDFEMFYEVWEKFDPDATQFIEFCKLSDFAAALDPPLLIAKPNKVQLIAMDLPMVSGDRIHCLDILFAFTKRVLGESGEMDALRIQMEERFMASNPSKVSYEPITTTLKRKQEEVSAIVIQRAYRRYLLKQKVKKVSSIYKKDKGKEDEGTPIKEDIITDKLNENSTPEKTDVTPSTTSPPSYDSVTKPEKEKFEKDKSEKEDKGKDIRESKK

[8] = biological target: Sodium channel protein type 4 subunit alpha (Rattus norvegicus) (UniProt P15390); assay: Inhibition of rat Nav1.4 expressed in Xenopus laevis oocytes at closed state at 1 uM by two electrode voltage-clamp assay; format: cell-based; conditions: Oocyte; in short: as §1
[9] = biological target: Sodium channel protein type 8 subunit alpha (Mus musculus) (UniProt Q9WTU3); assay: Inhibition of mouse Nav1.6 expressed in Xenopus laevis oocytes at closed state at 1 uM by two electrode voltage-clamp assay; format: cell-based; conditions: Oocyte; in short: as §1
[10] = biological target: T3, Sodium channel protein type 9 subunit alpha (Homo sapiens, UniProt Q15858); assay: Inhibition of human Nav1.7 expressed in Xenopus laevis oocytes at closed state at 1 uM by two electrode voltage-clamp assay; format: cell-based; conditions: Oocyte; in short: as §1
[11] = biological target: Sodium channel protein type 10 subunit alpha (Homo sapiens) (UniProt Q9Y5Y9); assay: Inhibition of human Nav1.8 expressed in Xenopus laevis oocytes at closed state at 1 uM by two electrode voltage-clamp assay; format: cell-based; conditions: Oocyte; in short: as §1
[12] = biological target: T3, Sodium channel protein type 9 subunit alpha; assay: Inhibition of human Nav1.7 expressed in CHO cells under resting state by automated patch clamp electrophysiology analysis; format: cell-based
[13] = biological target: T3, Sodium channel protein type 9 subunit alpha; assay: Inhibition of human Nav1.7 expressed in CHO cells under inactivated state by automated patch clamp electrophysiology analysis; format: cell-based
[14] = biological target: T1, Sodium channel protein type 5 subunit alpha; assay: Inhibition of human Nav1.5 expressed in CHO cells under resting state by automated patch clamp electrophysiology analysis; format: cell-based
[15] = biological target: T1, Sodium channel protein type 5 subunit alpha; assay: Inhibition of human Nav1.5 expressed in CHO cells under inactivated state by automated patch clamp electrophysiology analysis; format: cell-based
[16] = biological target: Sodium channel protein type 3 subunit alpha (Rattus norvegicus) (UniProt P08104); assay: Inhibition of rat Nav1.3 expressed in Xenopus laevis oocytes at 1 uM under inactivated state by two electrode voltage-clamp assay relative to control; format: cell-based; conditions: Oocyte; in short: as §1

SMILES | IC50 [1] | inhibition (INH) [2] | IC50 [3] | IC50 [4] | IC50 [5] | further results
O=C(Nc1ccc(S(=O)(=O)Nc2nccs2)cc1)c1cccn1Cc1ccccc1 | > 30 µM | Not Active | > 30 µM | – | – | –
CC(=O)NS(=O)(=O)c1ccc(NC(=O)c2cc(Br)c(Br)n2-c2ccccc2)cc1 | – | – | – | > 30 µM | 19 µM | –
Cc1nn(C)cc1/C=C(\C#N)C(=O)Nc1ccc(S(=O)(=O)Nc2nccs2)cc1 | > 30 µM | Not Active | > 30 µM | 26 µM | 3.8 µM | inhibition [6]: inactive; inhibition [7]: inactive; inhibition [8]: inactive; inhibition [9]: inactive; inhibition [10]: inactive; inhibition [11]: inactive
C[C@@H](Oc1ccc(Cl)cc1)C(=O)Nc1ccc(C(=O)NS(=O)(=O)N(C)C)cc1 | – | Not Active | – | – | – | –
O=C(Nc1ccc(S(=O)(=O)Nc2nccs2)cc1)[C@@H]1C[C@H]1c1ccccc1 | – | – | – | – | – | IC50 ([4]; cho): 18 µM; IC50 ([5]; cho): 0.056 µM
O=C(Nc1cccc(S(=O)(=O)Nc2nccs2)c1)c1cccn1Cc1ccc(Cl)cc1 | > 30 µM | Not Active | > 30 µM | – | – | –
CS(=O)(=O)NC(=O)c1ccc(NC(=O)c2cc(Br)c(Br)n2-c2ccccc2)cc1 | – | Not Active | – | – | – | –
CC1CCCC(C)N1S(=O)(=O)c1ccc(NS(=O)(=O)c2ccc3c(c2)CC(=O)N3C)cc1 (centres undefined) | – | – | – | > 30 µM | 28 µM | –
CS(=O)(=O)NC(=O)c1ccc(NC(=O)c2cccn2Cc2ccc(Cl)cc2)cc1 | – | Not Active | – | > 30 µM | > 30 µM | inhibition [6]: inactive; inhibition [7]: inactive; inhibition [8]: inactive; inhibition [9]: inactive; inhibition [10]: inactive; inhibition [11]: inactive
O=C(Nc1ccc(S(=O)(=O)Nc2nccs2)cc1)c1cc(Br)c(Br)n1Cc1ccccc1 | > 30 µM | Not Active | > 30 µM | – | – | IC50 [12]: > 30 µM; IC50 [13]: 7.1 µM; IC50 [14]: > 30 µM; IC50 [15]: 3.5 µM
CN(C)S(=O)(=O)NC(=O)c1ccc(NC(=O)[C@@H]2C[C@H]2c2ccccc2)cc1 | – | Not Active | – | – | – | –
O=C(Nc1cccc(S(=O)(=O)Nc2nccs2)c1)[C@@H]1C[C@H]1c1ccccc1 | > 30 µM | Not Active | > 30 µM | – | – | –
Cc1nc(-c2c(Cl)cccc2Cl)sc1C(=O)N[C@@H](Cc1ccccc1)C(=O)O | – | Not Active | – | – | – | –
O=C(Nc1cccc(S(=O)(=O)Nc2nccs2)c1)c1cccn1Cc1ccccc1 | > 30 µM | Not Active | > 30 µM | – | – | –
CN(C)S(=O)(=O)NC(=O)c1ccc(NC(=O)c2cc3ccccc3o2)cc1 | – | Not Active | – | – | – | –
CC(=O)NS(=O)(=O)c1ccc(NC(=O)CC(C)c2ccccc2)cc1 (centres undefined) | – | – | – | > 30 µM | 21 µM | –
CS(=O)(=O)NC(=O)c1cccc(OC[C@@H]2C[C@H]2c2ccccc2)c1 | > 30 µM | Not Active | > 30 µM | > 30 µM | > 30 µM | inhibition [6]: inactive; inhibition [7]: inactive; inhibition [8]: inactive; inhibition [9]: inactive; inhibition [10]: inactive; inhibition [11]: inactive
CC1CCCCN1C(=O)c1ccc(NS(=O)(=O)c2ccc3[nH]c(=O)[nH]c3c2)cc1 (centres undefined) | – | – | – | > 30 µM | > 30 µM | –
O=C(Nc1ccc(S(=O)(=O)Nc2nccs2)cc1)C1Cc2cc(Cl)ccc2O1 (centres undefined) | > 30 µM | Not Active | > 30 µM | > 30 µM | 0.24 µM | inhibition [6]: inactive; inhibition [7]: inactive; inhibition [16]: 21%; inhibition [8]: inactive; inhibition [9]: inactive; inhibition [10]: inactive; inhibition [11]: inactive
CC(NS(=O)(=O)c1ccc(C2=CC(c3ccc(Cl)cc3)n3nnnc3N2)cc1)C(=O)O (centres undefined) | – | – | – | > 30 µM | > 30 µM | –

SMILES | IC50 [1] | inhibition (INH) [2] | IC50 [3] | IC50 [4] | IC50 [5] | further results
CS(=O)(=O)NC(=O)c1ccc(NC(=O)[C@@H]2C[C@H]2c2ccccc2)cc1 | – | Not Active | – | > 30 µM | > 30 µM | inhibition [6]: inactive; inhibition [7]: inactive; inhibition [8]: inactive; inhibition [9]: inactive; inhibition [10]: inactive; inhibition [11]: inactive
CS(=O)(=O)NC(=O)c1ccc(NC(=O)c2cc(Br)c(Br)n2Cc2ccccc2)cc1 | – | Not Active | – | – | – | –
O=C(Nc1ccc(S(=O)(=O)Nc2nccs2)cc1)c1cccn1-c1ccccc1 | > 30 µM | Not Active | > 30 µM | – | – | –
CC(=O)NS(=O)(=O)c1ccc(NC(=O)c2cc(Br)c(Br)n2Cc2ccccc2)cc1 | – | Not Active | – | – | – | –
C[C@@H](Oc1ccc(Cl)cc1)C(=O)Nc1ccc(C(=O)NS(C)(=O)=O)cc1 | – | Not Active | – | – | – | –
C[C@H](Oc1ccc(Cl)cc1)C(=O)Nc1ccc(C(=O)NS(C)(=O)=O)cc1 | – | Not Active | – | – | – | –
CC(CCc1ccc(O)cc1)NC(=O)Nc1ccc(S(=O)(=O)N2CCCC2)cc1 (centres undefined) | – | – | – | > 30 µM | 20 µM | –
CC(=O)NS(=O)(=O)c1ccc(NC(=O)c2cccn2Cc2ccc(Cl)cc2)cc1 | – | Not Active | – | – | – | –
O=C(Nc1cccc(S(=O)(=O)Nc2nccs2)c1)c1cc(Br)c(Br)n1Cc1ccccc1 | > 30 µM | Not Active | > 30 µM | – | – | –
O=C(Nc1ccc(S(=O)(=O)Nc2nccs2)cc1)c1cc(Br)c(Br)n1-c1ccccc1 | > 30 µM | Not Active | > 30 µM | – | – | IC50 [12]: > 30 µM; IC50 [13]: 9.3 µM; IC50 [14]: > 30 µM; IC50 [15]: 3.4 µM
CC(=O)NS(=O)(=O)c1ccc(NC(=O)[C@@H]2C[C@H]2c2ccccc2)cc1 | > 30 µM | Not Active | > 30 µM | – | – | –
CS(=O)(=O)NC(=O)c1ccc(NC(=O)C2CC2c2ccc(F)c(F)c2)cc1 (racemic) | – | Not Active | – | > 30 µM | > 30 µM | inhibition [6]: inactive; inhibition [7]: inactive; inhibition [8]: inactive; inhibition [9]: inactive; inhibition [10]: inactive; inhibition [11]: inactive
NC1=N[C@H](O)[C@H]2[C@H]3O[C@]4(O)O[C@@H]([C@@H](O)[C@@]2(N1)[C@@H]4O)[C@]3(O)CO [TETRODOTOXIN] | – | – | – | 0.004 µM | 0.001 µM | –
CN(C)CCC=C1c2ccccc2CCc2ccccc21 [AMITRIPTYLINE] | 11 µM | – | 6.9 µM | – | – | IC50 [12]: 10 µM; IC50 [13]: 2.3 µM; IC50 [14]: 20 µM; IC50 [15]: 1.2 µM
O=C(Nc1nccs1)c1ccc(NC(=O)[C@@H]2C[C@H]2c2ccccc2)cc1 | > 30 µM | – | > 30 µM | – | – | IC50 [12]: > 30 µM; IC50 [13]: > 30 µM; IC50 [14]: > 30 µM; IC50 [15]: > 30 µM
O=C(Nc1ccc(S(=O)(=O)Nc2nccs2)cc1)c1cccn1Cc1ccc(Cl)cc1 | > 30 µM | Not Active | > 30 µM | – | – | IC50 [12]: > 30 µM; IC50 [13]: 8.4 µM; IC50 [14]: > 30 µM; IC50 [15]: 3.7 µM
CS(=O)(=O)NC(=O)c1ccc(OC[C@@H]2C[C@H]2c2ccccc2)cc1 | > 30 µM | Not Active | > 30 µM | – | – | –
CN(C)S(=O)(=O)NC(=O)c1ccc(NC(=O)c2cccn2Cc2ccc(Cl)cc2)cc1 | – | Not Active | – | – | – | –
CC(=O)NS(=O)(=O)c1ccc(NC(=O)c2cccn2Cc2ccccc2)cc1 | – | – | – | > 30 µM | 23 µM | –
CC(Oc1ccc(Cl)cc1)C(=O)Nc1ccc(S(=O)(=O)Nc2nccs2)cc1 (centres undefined) | > 30 µM | Not Active | > 30 µM | > 30 µM | 0.32 µM | inhibition [6]: inactive; inhibition [7]: inactive; inhibition [16]: 21%; inhibition [8]: inactive; inhibition [9]: inactive; inhibition [10]: inactive; inhibition [11]: inactive
